Active and inactive are the calls of the source. The calls are words filed in the database; no cut-off is given here.
Experiments:
Rattus norvegicus [1] = assay: Toxicity in Wistar rat assessed as RBC level at 200 mg/kg, po for 14 days (reference value: 8.19 +/- 0.648 10^6/mm3); format: organism-based; details: in vivo, 336 h
Rattus norvegicus [2] = assay: Toxicity in Wistar rat assessed as lymphocyte level at 200 mg/kg, po for 14 days (reference value: 77.33 +/- 2.08%); format: organism-based; details: in vivo, 336 h
Mus musculus [3] = assay: Anticonvulsant activity in Swiss albino mouse assessed as protection against subcutaneous pentylenetetrazole-induced seizures at 300 mg/kg, ip administered 0.5 hrs prior to PTZ challenge and measured after 30 mins; format: functional
Method in brief: (§1)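 Male Swiss Albino mice (25–30 g), 6 per group, dosed i.p. with drugs in sterile saline, then challenged with PTZ 85 mg/kg s.c. (CD97), given at 10 ml/kg, 0.5 h or 4 h later. Each animal is observed singly for seizures. Protection is scored as protected/total animals.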

Rattus norvegicus [4] = assay: Toxicity in Wistar rat assessed as basophils level at 200 mg/kg, po for 14 days (reference value: 0 +/0%); format: organism-based; details: in vivo, 336 h
Mus musculus [5] = assay: Anticonvulsant activity in Swiss albino mouse assessed as protection against subcutaneous pentylenetetrazole-induced seizures at 100 mg/kg, ip administered 4 hrs prior to PTZ challenge and measured after 30 mins; format: functional; method in brief: as §1
Rattus norvegicus [6] = assay: Toxicity in Wistar rat assessed as effect on total protein level at 200 mg/kg, po for 14 days; format: organism-based; details: in vivo, 336 h
Method in brief: (§2)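 Normal Wistar rats are given 200 mg/kg orally for 14 days, with vehicle-treated controls. Serum liver markers (SGOT, SGPT, ALP, total protein, total bilirubin) and renal markers (urea, creatinine, uric acid) are then measured, mean ± S.D.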

Mus musculus [7] = assay: Anticonvulsant activity in Swiss albino mouse assessed as protection against subcutaneous pentylenetetrazole-induced seizures at 100 mg/kg, ip administered 0.5 hrs prior to PTZ challenge and measured after 30 mins; format: functional; method in brief: as §1
Rattus norvegicus [8] = assay: Toxicity in Wistar rat assessed as effect on calcium level at 200 mg/kg, po for 14 days; format: organism-based; details: in vivo, 336 h
[9] = biological target: T1, Prostaglandin G/H synthase 2 (Homo sapiens) (UniProt P35354); assay: Inhibition of human recombinant COX2 at 10 uM using arachidonic acid as substrate preincubated for 5 mins followed by substrate addition and measured after 2 mins by ADPH probe-based fluorescence assay relative to control
T1 sequence (whole entry): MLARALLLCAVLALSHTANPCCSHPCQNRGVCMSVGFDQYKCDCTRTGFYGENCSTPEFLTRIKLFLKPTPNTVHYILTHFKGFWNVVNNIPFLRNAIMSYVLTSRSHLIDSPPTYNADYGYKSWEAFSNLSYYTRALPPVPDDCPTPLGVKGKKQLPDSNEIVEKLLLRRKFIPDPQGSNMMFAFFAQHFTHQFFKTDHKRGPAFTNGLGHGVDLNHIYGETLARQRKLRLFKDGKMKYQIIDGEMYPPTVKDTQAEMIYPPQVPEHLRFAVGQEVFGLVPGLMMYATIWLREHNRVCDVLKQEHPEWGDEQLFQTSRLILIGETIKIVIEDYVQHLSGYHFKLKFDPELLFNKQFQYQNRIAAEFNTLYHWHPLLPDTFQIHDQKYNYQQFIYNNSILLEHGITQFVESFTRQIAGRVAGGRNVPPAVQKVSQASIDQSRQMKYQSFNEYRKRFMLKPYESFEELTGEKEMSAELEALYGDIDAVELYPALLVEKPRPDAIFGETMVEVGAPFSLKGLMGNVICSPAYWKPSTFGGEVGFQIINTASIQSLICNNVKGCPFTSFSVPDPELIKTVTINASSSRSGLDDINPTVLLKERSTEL
Method in brief: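 Kit assay in 100 mM Tris-HCl pH 8.0. Enzyme, heme and inhibitor (DMSO stocks) are incubated 5 min at room temperature. ADPH is added, then arachidonic acid starts the reaction. After 2 min, fluorescence is read at ex 535/em 590 nm. Percent inhibition is taken versus the 100% activity well, background wells included. IC50 is derived from percentage inhibition, mean of three independent experiments.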

Rattus norvegicus [10] = assay: Toxicity in Wistar rat assessed as neutrophil level at 200 mg/kg, po for 14 days (reference value: 17.33 +/- 3.21%); format: organism-based; details: in vivo, 336 h
Rattus norvegicus [11] = assay: Toxicity in Wistar rat assessed as eosinophil level at 200 mg/kg, po for 14 days (reference value: 2.67 +/- 0.58%); format: organism-based; details: in vivo, 336 h
Mus musculus [12] = assay: Anticonvulsant activity in Swiss albino mouse assessed as protection against subcutaneous pentylenetetrazole-induced seizures at 300 mg/kg, ip administered 4 hrs prior to PTZ challenge and measured after 30 mins; format: functional; method in brief: as §1
Rattus norvegicus [13] = assay: Antiepileptic activity in rat model of PTZ-induced epileptiogenesis kindling model assessed as decrease of seizure severity at 30 mg/kg, ip measured up to 28 days; format: functional, organism-based
Method in brief: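 Adult male Wistar rats receive PTZ 40 mg/kg i.p. on alternate days for 28 days plus daily i.p. treatment. After each PTZ injection, rats are observed singly for 45 min and scored on the revised Racine scale (stages to 6). Group mean score per week, ±S.D. Statistics are repeated-measures ANOVA with Tukey's test.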

Rattus norvegicus [14] = assay: Cognitive enhancing effect in ip dosed PTZ-kindled Wistar rat assessed as exploration preference by novel object recognition test (reference value: 5.7%); format: functional
Mus musculus [15] = assay: Anticonvulsant activity in Swiss albino mouse assessed as protection against subcutaneous pentylenetetrazole-induced seizures at 5 mg/kg, ip administered 6 hrs prior to PTZ challenge and measured after 30 mins; format: functional; details: in the assay text read “30 mg/kg” for “5 mg/kg”
Method in brief: (§3)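 Mice get a single i.p. dose, then PTZ 85 mg/kg s.c. at 0.5, 1, 2, 3, 4 or 6 h after dosing. Seizure protection is recorded at each interval as percentage of six Swiss Albino mice protected.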

Rattus norvegicus [16] = assay: Toxicity in Wistar rat assessed as TLC level at 200 mg/kg, po for 14 days (reference value: 7.23 +/- 1 10^3/mm3); format: organism-based; details: in vivo, 336 h
Rattus norvegicus [17] = assay: Toxicity in Wistar rat assessed as platelet level at 200 mg/kg, po for 14 days (reference value: 1119 +/- 142.9 10^3/mm3); format: organism-based; details: in vivo, 336 h
Rattus norvegicus [18] = assay: Toxicity in Wistar rat assessed as effect on sodium level at 200 mg/kg, po for 14 days; format: organism-based; details: in vivo, 336 h
Mus musculus [19] = assay: Anticonvulsant activity in Swiss albino mouse assessed as protection against subcutaneous pentylenetetrazole-induced seizures at 5 mg/kg, ip administered 3 hrs prior to PTZ challenge and measured after 30 mins; format: functional; details: in the assay text read “30 mg/kg” for “5 mg/kg”; method in brief: as §3
Rattus norvegicus [20] = assay: Toxicity in Wistar rat assessed as effect on phosphorous level at 200 mg/kg, po for 14 days; format: organism-based; details: in vivo, 336 h
Rattus norvegicus [21] = assay: Anxiolytic activity in ip dosed PTZ-kindled Wistar rat assessed as time spent in light zone by light-dark test (reference value: 3.05 +/- 1.25%); format: functional
Mus musculus [22] = assay: Anticonvulsant activity in Swiss albino mouse assessed as protection against subcutaneous pentylenetetrazole-induced seizures at 5 mg/kg, ip administered 1 hr prior to PTZ challenge and measured after 30 mins; format: functional; details: in the assay text read “30 mg/kg” for “5 mg/kg”; method in brief: as §3
Rattus norvegicus [23] = assay: Toxicity in Wistar rat assessed as effect on blood urea level at 200 mg/kg, po for 14 days; format: organism-based; details: in vivo, 336 h; method in brief: as §2
Rattus norvegicus [24] = assay: Toxicity in Wistar rat assessed as effect on SGOT level at 200 mg/kg, po for 14 days; format: organism-based; details: in vivo, 336 h; method in brief: as §2

SMILES: Cc1ccc(NC(=S)NNC(=O)Nc2ccc(S(C)(=O)=O)cc2)cc1
- Activity (Rattus norvegicus [1]): 7.34 ×10⁶ /mm3
- Activity (Rattus norvegicus [2]): 73%
- Activity (Mus musculus [3]): 83%
- Activity (Rattus norvegicus [4]): 0.5%
- Activity (Mus musculus [5]): 83%
- Activity (Rattus norvegicus [6]): Non-Toxic
- Activity (Mus musculus [7]): 67%
- Activity (Rattus norvegicus [8]): Non-Toxic
- inhibition [9]: 75%
- Activity (Rattus norvegicus [10]): 21.5%
- Activity (Rattus norvegicus [11]): 2.5%
- Activity (Mus musculus [12]): 83%
- Activity (Rattus norvegicus [13]): Active
- Activity (Rattus norvegicus [14]): 3.9%
- Activity (Mus musculus [15]): 67%
- Activity (Rattus norvegicus [16]): 6.25 ×10³ /mm3
- Activity (Rattus norvegicus [17]): 990 ×10³ /mm3
- Activity (Rattus norvegicus [18]): Non-Toxic
- Activity (Mus musculus [19]): 83%
- Activity (Rattus norvegicus [20]): Non-Toxic
- Activity (Rattus norvegicus [21]): 13.3%
- Activity (Mus musculus [22]): 67%
- Activity (Rattus norvegicus [23]): Non-Toxic
- Activity (Rattus norvegicus [24]): Non-Toxic
